# Many of the other results were omitted from the sample, so hits are more common in it than they were.
# hDAT+cocaine – changed human dopamine transporter uptake under cocaine IC80; Q01959; LLC-PK1 hDAT cells, [14C]-dopamine uptake with cocaine IC80; actives deviate in either direction; B-score at 10 µM; actives 1.3% (n = 110,000); AID 449768;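 active = Z score or B-score, a plate-position-corrected score, falls beyond the plate's 99.7% confidence bounds, in either direction; inactive = both scores lie inside the 99.7% bounds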
# HEK293 NFkB inh – inhibitors of the PMA/ionomycin-induced NF-kB reporter in HEK293 cells; HEK-293 NF-kB luciferase reporter, luminescence; inhibition, % at 3 µM; actives 0.21% (n = 62,000); AID 465;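 active = inhibition above the mean of all tested compounds plus 3 SD, cut at about 40% in these data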
#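 Timing: 1 h pretreatment, 16 h stimulation, 37 °C; system: HEK-293 cells with stable firefly luciferase reporter driven by four HIV NF-kB elements; doses: 3 µM once, 0.30% DMSO; measured by: luciferase luminescence; control set: DMSO and 10 µM reference inhibitor; repeats: single test; reagent: PMA plus ionomycin mix as NF-kB-activating stimulus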
# AP ELISA ortho – alternative pathway complement inhibition, orthogonal assay; Human serum alternative complement pathway, LPS-coated ELISA, C3 deposition; tested in compound mixtures; inhibition, % at 5 µM; actives 0.08% (n = 62,000);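 active = inhibition above 30% in each of the two pooled mixtures holding the compound, so the lower value exceeds 30%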
#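 Assay system: human serum alternative complement pathway, C3 deposition on LPS-coated wells; Dosing: 5 µM per compound in ten-compound mixtures; Detection: Anti-C3 ELISA, OD 450 nm; Buffer or medium: Mg2+-EGTA GVB++ buffer containing human serum at 1:15 dilution; Timing: 1 h at 37 °C; Replication: two different pools per compound.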
# Ec RNAP inh – Escherichia coli RNA polymerase inhibition. E. coli RNA polymerase, fluorescence transcription assay. inhibition, %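 (tested at 10 µM)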. actives 0.2% (n = 62,000); in the data active = inhibition above about 20%
# D1 allo mod – D1 dopamine receptor (human) allosteric modulation; P21728; HEK293 D1, CRE-luciferase, dopamine EC30 potentiation; actives deviate in either direction; B-score at 10 µM; actives 5.9% (n = 58,000); AID 641;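 active = luminescence count or its row- and column-corrected plate score outside the 99.7% band of the plate's sample wells, on either side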
# Target sequence (P21728 whole entry, looked up): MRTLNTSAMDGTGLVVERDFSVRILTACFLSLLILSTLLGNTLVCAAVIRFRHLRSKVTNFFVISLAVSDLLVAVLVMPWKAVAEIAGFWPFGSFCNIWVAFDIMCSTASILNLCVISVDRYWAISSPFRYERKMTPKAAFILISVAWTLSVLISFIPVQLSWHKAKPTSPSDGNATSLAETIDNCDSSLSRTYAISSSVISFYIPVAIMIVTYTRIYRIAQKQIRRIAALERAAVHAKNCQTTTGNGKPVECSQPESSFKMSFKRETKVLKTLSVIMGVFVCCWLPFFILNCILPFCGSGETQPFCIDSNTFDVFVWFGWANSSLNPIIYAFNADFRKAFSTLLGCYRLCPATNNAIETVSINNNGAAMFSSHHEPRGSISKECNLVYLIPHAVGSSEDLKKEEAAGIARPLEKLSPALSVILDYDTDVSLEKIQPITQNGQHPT
# Numbers stand for hits; n = inactive; x = no result shown; ! = a repeat was not active.
SMILES,hDAT+cocaine,HEK293 NFkB inh,AP ELISA ortho,Ec RNAP inh,D1 allo mod
O=C(NC1=NCCS1)c1ccc(OCC2CCCO2)cc1 (stereo unspecified),n,n,n,n,-3.03
O=C(NC(=S)Nc1ccc(Oc2ccccc2)cc1)c1ccc(Cl)cc1,2.58,x,x,x,x
Cc1ccc2[nH]c3c(NCc4ccco4)ncnc3c2c1,n,n,n,n,-3.6
Cc1cnc(C(=O)OCC(=O)c2csc(N3CCCCC3)n2)cn1,n,n,n,n,n
CCN1CCN(c2nc(-c3cccnc3)nc3ccccc23)CC1,n,n,n,n,-4.3
CCOc1ccc(-c2nc(CSCC(=O)NCc3ccco3)c(C)o2)cc1,n,83,n,n,n
Cc1ccc2nsnc2c1S(=O)(=O)N1CCN(Cc2ccc3c(c2)OCO3)CC1,5.41,n,n,n,n
CCOc1ccc(NC(=O)c2ccccc2CO)cc1,n,n,n,n,n
CC(C)C(NS(=O)(=O)c1cccs1)C(=O)N1CCc2ccccc2C1 (stereo unspecified),n,n,n,n,n
Cc1c(CN(C)C)c2c(n1Cc1ccccc1)C(=O)c1ccccc1-2,n,x,x,x,x
Cc1ccc(C)n1/N=C1/NC(=O)CS1,-3.08,n,n,n,n
CCOC(=O)C1=C(c2ccccc2)OC(N)=C(C#N)C1C1CCCCC1 (stereo unspecified),-1.65,x,x,x,x
COc1ccccc1NC(=S)N1CCC(c2nc3cc(C)c(C)cc3[nH]2)CC1,-2.3,x,x,x,x
CCN1CCN(c2cc(C)c3cc(NC(=O)c4ccc(OC)c(OC)c4)ccc3n2)CC1,2.6,x,x,x,x
Cc1cc(S(=O)(=O)N2CCN(Cc3ccc4c(c3)OCO4)CC2)cc(C)c1N1CCCC1=O,n,n,n,n,-4.63
CCCS(=O)(=O)c1c(S(=O)(=O)CCC)c2c(C)cccn2c1C(=O)OC,1.4,x,x,x,x
C/C=C/C=[N+](\[O-])C(C)/C(=N/O)c1ccc(F)cc1 (stereo unspecified),n,n,n,n,-5.69
CCOC(=O)C1=C(c2ccccc2)OC(N)=C(C#N)C1C(C)C (stereo unspecified),n,n,n,39.7,n
Cn1c(C(=O)N2CCN(C(=O)c3ccco3)CC2)cc2c(=O)n(C)c3ccccc3c21,2.18,n,n,n,n
O=C(COC(=O)CNS(=O)(=O)c1ccccc1)Nc1ccc(Cl)cn1,n,x,x,x,x
CCOC(=O)N1CCN(C(=O)c2oc3ccc(S(=O)(=O)N4CCCCC4)cc3c2C)CC1,2.99,n,n,n,n
O=C(Nc1ccc2c(c1)OCCO2)NC1(C(F)(F)F)Oc2ccccc2O1,-2.95,n,n,n,-3
CCCCOc1ccccc1NC(=O)c1ccco1,n,n,n,n,n
CCc1cc2c(=O)c(Oc3ccccc3)c(C)oc2cc1O,-2.48,n,n,n,n
COc1ccc(/C=N/n2c(SC)nnc(C(C)(C)C)c2=O)c(OC)c1,n,x,x,x,x
SMILES,hDAT+cocaine,HEK293 NFkB inh,AP ELISA ortho,Ec RNAP inh,D1 allo mod
NC(=O)c1ccccc1N/C=C/C(=O)c1ccccc1,n,n,n,n,-2.52
O=C(Nc1ccc(Cl)cc1)Nc1cccnc1,-2.33,x,x,x,x
O=c1c2c3c(sc2n2cnnc2n1-c1ccccc1)N(Cc1ccccc1)CCC3,n,n,n,n,-5.07
COc1ccc(-c2cc(C(F)F)n3ncc(C(=O)N4CCCCC4)c3n2)cc1,2.6,x,x,x,x
CCOC(=O)N1CCN(CC(O)c2ccc3c(c2)CCN3)CC1 (stereo unspecified),n,n,n,n,-3.85
Cn1cccc1Cc1nnc(SCC(=O)Nc2ccc(Cl)cc2)n1-c1ccc(F)cc1,2.76,n,n,n,n
Cc1ccc(F)c([C@H]2C3C=CCC(c4ccccc4)C3C(=O)N2Cc2ccccc2)c1 (stereo partly specified),n,x,x,x,x
CCOc1ccc(C(=O)N2CCCC2)cc1,5.88,x,x,x,x
Cc1nc2c(-c3ccccc3)c(C)nn2c(C)c1CCC(=O)NCc1ccco1,n,n,n,n,-5.23
CC(O)(CC(=O)O)CC(=O)O,n,x,x,x,x
CCOc1cccc(NC(=O)C2CCCN(S(=O)(=O)c3ccc(-n4cnnn4)cc3)C2)c1 (stereo unspecified),n,n,n,n,n
O=c1c2c(-c3ccccc3)csc2nc2n1CCC2,n,n,n,n,n
CCOC(=O)c1sc(-c2ccc(Br)cc2)cc1N,n,x,x,x,x
N=c1n(CCN2CCOCC2)c2ccccc2n1CC(O)COc1ccccc1 (stereo unspecified),n,n,n,n,n
Cc1ccc(Cl)cc1N1CCN(CC(=O)Nc2ccc3[nH]c(=O)[nH]c3c2)CC1,n,n,n,n,n
CCS(=O)(=O)N1CCN(Cc2nc3ccccc3c(=O)[nH]2)CC1,n,n,n,n,n
Cc1ccc(N=C2NC(=O)CS2)cc1,n,x,x,x,x
Cc1oc(-c2ccc(Cl)cc2)nc1CN1CCC(C(=O)N2CCc3ccccc3C2)CC1,2.6,n,n,n,n
Cc1ccccc1OCC(O)Cn1c(=N)n(CCN2CCOCC2)c2ccccc21 (stereo unspecified),n,n,x,x,-4.9
CNC(=O)OC(C)CNS(=O)(=O)c1ccc(C)cc1 (stereo unspecified),n,n,n,n,x
O=C(OCc1nnc(-c2ccccc2)o1)C1CCN(S(=O)(=O)c2cccs2)CC1,n,n,n,n,n
CSc1nc(NC(C)C)nc(N2CCOCC2)n1,n,n,n,n,17.6
CCOc1ccc(OCc2cccc(C(=O)N3CCCC3)c2)cc1,n,n,n,n,-3.94
CC1CCCN(C(=O)CSc2cnc3ccccc3n2)C1 (stereo unspecified),n,x,x,x,x

# Bioassay records from PubChem BioAssay.
